This is an account of results in ChEMBL document CHEMBL4680142, “Thiazolidine-2,4-dione-based irreversible allosteric IKK-β kinase inhibitors: Optimization into in vivo active anti-inflammatory agents” (Eur J Med Chem, 2020).

Series [1] has as its target T1, Inhibitor of nuclear factor kappa-B kinase subunit beta (Homo sapiens) (UniProt O14920).
T1 sequence (whole entry): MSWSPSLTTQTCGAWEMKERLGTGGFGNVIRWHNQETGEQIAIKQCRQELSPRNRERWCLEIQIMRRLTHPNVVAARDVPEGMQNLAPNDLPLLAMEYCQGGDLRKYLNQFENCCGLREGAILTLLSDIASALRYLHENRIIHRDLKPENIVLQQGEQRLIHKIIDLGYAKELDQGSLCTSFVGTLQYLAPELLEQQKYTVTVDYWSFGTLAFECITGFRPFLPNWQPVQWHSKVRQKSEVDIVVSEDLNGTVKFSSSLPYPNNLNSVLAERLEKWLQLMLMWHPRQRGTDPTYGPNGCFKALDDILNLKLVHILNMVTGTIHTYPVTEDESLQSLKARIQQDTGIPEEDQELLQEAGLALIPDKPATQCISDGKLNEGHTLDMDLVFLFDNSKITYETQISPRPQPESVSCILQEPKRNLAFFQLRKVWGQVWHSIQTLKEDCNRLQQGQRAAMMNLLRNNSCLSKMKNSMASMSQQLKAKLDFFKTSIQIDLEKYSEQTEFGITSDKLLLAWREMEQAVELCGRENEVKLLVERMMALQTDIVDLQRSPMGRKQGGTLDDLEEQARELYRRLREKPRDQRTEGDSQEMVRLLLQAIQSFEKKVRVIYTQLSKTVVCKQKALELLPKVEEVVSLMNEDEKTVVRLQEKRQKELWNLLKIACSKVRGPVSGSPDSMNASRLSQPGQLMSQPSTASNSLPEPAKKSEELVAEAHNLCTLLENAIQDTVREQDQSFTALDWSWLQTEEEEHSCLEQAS
Description: Allosteric inhibition of IKKbeta (unknown origin) using 5FAM-GRHDSGLDSMK-NH2 as substrate at 0.001 to 30 uM pretreated for 10 mins followed by substrate addition measured immediately by TR-FRET assay. The note with it: filed as negative allosteric modulator, dose 0.001-30 µM. A digest of the protocol: (§1)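 IKK2 (0.5 µg/mL) in 10 mM Tris-HCl pH 7.2, 10 mM MgCl2, 0.05% NaN3, 1 mM DTT, 0.01% Tween-20, room temperature. Compound (30 to 0.001 µM, ten roughly three-fold dilutions) preincubated 10 min with enzyme. Reaction started with 1 µM 5FAM-IκBα peptide and 3 µM ATP, run 0, 20, 40 or 60 min. IMAP binding reagent/terbium donor detection, TR-FRET read at 495/520 nm. Kobs fitted against concentration by nonlinear regression.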
(In general: In TR-FRET formats the signal depends on donor and acceptor labels being close together.)

In series [2] the target is T1, Inhibitor of nuclear factor kappa-B kinase subunit beta (Homo sapiens). Kind of series: Allosteric inhibition of IKKbeta (unknown origin) at 0.001 to 30 uM using 5FAM-GRHDSGLDSMK-NH2 as substrate incubated for 10 mins followed by substrate addition and measured after 20 mins by TR-FRET assay relative to control. The note with it: filed as negative allosteric modulator, dose 0.001-30 µM, time 30.0 min. A digest of the protocol: as §1

The target is the same in series [3]. Kind of series: Allosteric inhibition of IKKbeta (unknown origin) at 0.001 to 30 uM using 5FAM-GRHDSGLDSMK-NH2 as substrate incubated for 10 mins followed by substrate addition and measured after 40 mins by TR-FRET assay relative to control. The note with it: filed as negative allosteric modulator, dose 0.001-30 µM, time 50.0 min. In short, it runs like this:
as §1

For series [4], the target named is T2, Inhibitor of nuclear factor kappa-B kinase subunit beta (Homo sapiens, UniProt O14920).
T2 sequence (O14920 whole entry): T1 sequence (whole entry)
Description: Allosteric inhibition of IKKbeta (unknown origin) using 5FAM-GRHDSGLDSMK-NH2 as substrate incubated for 10 mins followed by substrate addition and measured immediately by TR-FRET assay. In short, it runs like this: (§2)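 Kinetic IMAP TR-FRET run with 0.5 µg/mL IKK2 in 10 mM Tris-HCl pH 7.2, 10 mM MgCl2, 0.05% NaN3, 1 mM DTT, 0.01% Tween-20. Compound (ten doses, 30 to 0.001 µM) pre-incubated with enzyme 10 min, then 1 µM IκBα-derived substrate and 3 µM ATP added. Room temperature. Reactions run 0, 20, 40 or 60 min. Ten-point curves fitted by nonlinear regression.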

The target in series [5] is T2, Inhibitor of nuclear factor kappa-B kinase subunit beta. Kind of series: Allosteric inhibition of IKKbeta (unknown origin) using 5FAM-GRHDSGLDSMK-NH2 as substrate incubated for 10 mins followed by substrate addition and measured after 20 mins by TR-FRET assay. A digest of the protocol: as §2
The target is the same in series [6]. Description: Allosteric inhibition of IKKbeta (unknown origin) using 5FAM-GRHDSGLDSMK-NH2 as substrate incubated for 10 mins followed by substrate addition and measured after 60 mins by TR-FRET assay. In short, it runs like this:
as §2

Series [7] deals with T1, Inhibitor of nuclear factor kappa-B kinase subunit beta (Homo sapiens). Description: Allosteric inhibition of IKKbeta (unknown origin) assessed as inactivation constant using 5FAM-GRHDSGLDSMK-NH2 as substrate incubated for 10 mins followed by substrate addition and measured upto 60 mins by TR-FRET assay. The note with it: filed as negative allosteric modulator, time 70.0 min. In short, it runs like this: as §1

Series [8] deals with RAW264.7. Description: Antiinflammatory activity against mouse RAW264.7 cells assessed as reduction in LPS-induced TNF-alpha level incubated for 1 hr followed by LPS stimulation and measured after 24 hrs by ELISA. The series is classed as functional, cell-based. A digest of the protocol:
(§3)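 RAW 264.7 cells (DMEM, 10% FBS, 37 °C, 5% CO2) plated at 2×10^5 cells/mL and left overnight. Compounds (0.1, 1, 10 µM) or NS-398 given for 1 h, then LPS 10 ng/mL for 24 h. Culture medium assayed by ELISA: competitive colorimetric for PGE2/TNF-α, mouse DuoSet for TNF-α/IL-6. IC50 is the concentration lowering the mediator to 50%.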
(In general: ELISA stands for enzyme-linked immunosorbent assay.)

The test system of series [9] is RAW264.7. Kind of series: Antiinflammatory activity against mouse RAW264.7 cells assessed as reduction in LPS-induced TNF-alpha level at 10 uM incubated for 1 hr followed by LPS stimulation and measured after 24 hrs by ELISA relative to control. It is filed as functional. The note with it: time 25 hrs. A digest of the protocol:
as §3

In series [10] the test system is RAW264.7. Kind of series: Antiinflammatory activity against mouse RAW264.7 cells assessed as reduction in LPS-induced TNF-alpha level at 0.1 to 1 uM incubated for 1 hr followed by LPS stimulation and measured after 24 hrs by ELISA. The series is classed as functional, cell-based. The note with it: dose 0.1-1 µM, time 25.0 hrs. In short, it runs like this:
as §3

Series [11] can be described thus: Effect on NO production in non-stimulated mouse RAW264.7 cells at 10 uM after 24 hrs by Griess reagent based assay. The note with it: raw264.7, 24 h. For orientation: The Griess reaction detects nitrite, a stable product of nitric oxide.
The test system of series [12] is RAW264.7. Description: Cytotoxicity against mouse RAW264.7 cells assessed as reduction in cell viability at 6 uM incubated for 24 hrs by MTT assay. The series is classed as cell-based. Conditions: raw264.7, 24 h. In short, it runs like this: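 MTT viability in RAW 264.7 cells seeded at 1×10^5 cells/mL and incubated overnight. Compounds added with or without LPS (1 µg/mL) for 24 h. MTT for 4 h at 37 °C, formazan dissolved in DMSO, absorbance read at 540 nm. IC80 is the concentration reducing viability to 80% with LPS.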

Series [13] concerns RAW264.7. Description: Antiinflammatory activity against mouse RAW264.7 cells assessed as reduction in LPS-induced PGE2 production at 0.1 to 1 uM incubated for 1 hr followed by LPS stimulation and measured after 24 hrs by ELISA. It is filed as functional, cell-based. The note with it: dose 0.1-1 µM, time 25.0 hrs. A digest of the protocol:
as §3

The structures appear in SMILES notation. Activity calls are given as the source filed them. No cut-off for these calls is given here.

On to `CN1CCN(CCCOc2ccc(N3C(=O)S/C(=C\c4ccc(Oc5ccc(C#N)cc5)cc4)C3=O)cc2)CC1`, for which the inhibition in series [1] is -9.33%; in series [2], -7.14%; in [3], -4.47%. For the same compound, the IC50 in series [4] is 575 nM; in series [5] it was 347 nM; in [6], 204 nM; in the series with RAW264.7 [8], 6270 nM. For the same compound, the Kinact in [7] was determined as 0.013 min⁻¹. In addition, the inhibition at 10 µM in the series on RAW264.7 [9] turned out to be 80%. In addition, the inhibition result in the series on RAW264.7 [10] is “inactive”. For the same compound, the Activity entry (in series [11]; in the series on RAW264.7 [12]) was “Non-Toxic” throughout.

For `CN1CCN(CCCCCOc2cccc(N3C(=O)S/C(=C\c4ccc(Oc5ccc([N+](=O)[O-])cc5)cc4)C3=O)c2)CC1`, the inhibition in [1] is -5.63%; in series [2], -3.68%; in [3], -8.33%; in the series with RAW264.7 [8] (time 25.0 hrs) it was “Dose-dependent effect”. The IC50 is 347 nM in [4], 245 nM in series [5], 219 nM in series [6] and 5220 nM with RAW264.7 [8]. Moreover, in [7], the Kinact was 0.027 min⁻¹. Besides, the inhibition at 10 µM in the series with RAW264.7 [9] came to 84%. Moreover, the result with RAW264.7 [13] was inactive. The Activity entry (in [11]; with RAW264.7 [12]) was “Non-Toxic” throughout.

Usually inhibition stands for the drop in the measured response relative to a control, in per cent. The IC50 is the concentration needed to halve the response being measured.
